This note sets out measurements from paper PMC8577376 (Journal of Medicinal Chemistry, 2021).

Some results are limits rather than exact numbers.

Experiment [1] concerns the target T1, human CatL (Homo sapiens, UniProt P07711). The experiment in a line: kinact/KI^app determination, recombinant human CatL. It counts as biochemical. The conditions noted are these: for kinact/KI: read-out: kinact/KI^app; for selectivity for CatL over CatB (kinact/KI^app): human CatL vs human CatB. Summed up:
(§1)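 Test compound 555.56–0.01 nM, quadruplicate wells. Product formation rates taken at 6 min intervals over 1 h, normalised to DMSO controls. kobs from inactivation curves; kinact and KIapp by nonlinear regression of kobs = kinact[I]/(KIapp+[I]); ratio then calculated.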

Another experiment deals with Human CatB (Homo sapiens, UniProt P07858). In words: kinact/KI^app determination, recombinant human CatB. It counts as biochemical. Particulars: for kinact/KI: read-out: kinact/KI^app. The essentials: as §1
In another experiment the target is Mouse CatL (mCatL) (Mus musculus, UniProt P06797). In words: kinact/KI^app determination, mouse CatL. It counts as biochemical. The conditions noted are these: for kinact/KI: read-out: kinact/KI^app. Summed up:
as §1

Experiment [2] deals with SARS-CoV-2. In words: SARS-CoV-2-induced CPE in A549/ACE2 cells, inverted microscope. It counts as cell-based. Particulars: 96 h.
For experiment [3], the target named is T1, human CatL. The experiment in a line: Single-concentration protease screen against human CatL. It counts as biochemical. The conditions noted are these: for follow-up screen against CatL: 13 nM.
Experiment [4] concerns the target VeroE6 lysates (CatL activity) (Chlorocebus aethiops, UniProt Q9GKL8). In words: Protease activity in VeroE6 cell lysates using Z-Phe-Arg-AMC. It counts as biochemical, monkey. Particulars: for inactivation of CatL in VeroE6 lysates: 10 μM; for inhibition of Z-Phe-Arg-AMC cleaving activity in VeroE6 lysates: 20 μM.
The test system of experiment [5] is A549 lysates (CatL/CatB activity). The experiment in a line: Protease activity in A549 cell lysates using Z-Phe-Arg-AMC. It counts as biochemical, human. Particulars: for inactivation of CatL in A549 lysates: 10 μM; for inhibition of Z-Phe-Arg-AMC cleaving activity in A549 cell extracts: 20 μM. Summed up: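 A549 cells lysed by sonication in 50 mM MES pH 6.0 with 100 μM AEBSF, 1 μM pepstatin A, 1 mM EDTA and 1 mM DTT; protein measured by BCA. Equal volume of 50 μM Z-Phe-Arg-AMC then added; activity normalised to 0.2% DMSO wells.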

In experiment [6] the test system is SARS-CoV-2. The experiment in a line: microbe, parasite or virus in culture. It counts as cell-based.
In the next experiment the target is SARS-CoV-2 Mpro (Severe acute respiratory syndrome coronavirus 2, UniProt P0DTD1). In words: Single-concentration protease screen against SARS-CoV-2 Mpro. It counts as biochemical. The conditions noted are these: 10 μM.
The next experiment has as its target SARS-CoV-2 PLpro (Severe acute respiratory syndrome coronavirus 2, UniProt P0DTD1). In words: Single-concentration protease screen against SARS-CoV-2 PLpro. It counts as biochemical. The conditions noted are these: 10 μM.
The target of a further experiment is Recombinant human furin (Homo sapiens, UniProt P09958). It counts as biochemical. Particulars: up to 50 μM (final concentration).
Recombinant human furin, sequence (P09958 108-794): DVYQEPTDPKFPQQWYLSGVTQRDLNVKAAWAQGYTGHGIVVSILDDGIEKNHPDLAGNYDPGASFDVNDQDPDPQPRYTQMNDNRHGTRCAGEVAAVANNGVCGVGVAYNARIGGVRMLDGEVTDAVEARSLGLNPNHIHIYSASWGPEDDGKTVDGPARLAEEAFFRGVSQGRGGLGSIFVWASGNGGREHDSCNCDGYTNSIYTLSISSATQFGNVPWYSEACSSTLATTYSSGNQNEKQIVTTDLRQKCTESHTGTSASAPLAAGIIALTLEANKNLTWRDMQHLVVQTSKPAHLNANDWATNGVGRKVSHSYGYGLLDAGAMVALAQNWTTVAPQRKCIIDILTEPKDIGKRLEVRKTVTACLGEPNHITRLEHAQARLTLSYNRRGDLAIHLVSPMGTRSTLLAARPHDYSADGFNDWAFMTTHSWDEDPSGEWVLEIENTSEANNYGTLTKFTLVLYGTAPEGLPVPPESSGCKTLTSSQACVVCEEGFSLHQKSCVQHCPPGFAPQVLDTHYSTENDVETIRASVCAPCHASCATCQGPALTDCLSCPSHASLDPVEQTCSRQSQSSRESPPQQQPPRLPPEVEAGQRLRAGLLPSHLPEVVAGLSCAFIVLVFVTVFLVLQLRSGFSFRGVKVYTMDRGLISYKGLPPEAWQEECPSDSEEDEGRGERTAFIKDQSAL
Experiment [7] has as its target Recombinant human TMPRSS2 (Homo sapiens, UniProt O15393). In words: TMPRSS2 protease activity assay. It counts as biochemical. The conditions noted are these: up to 50 μM (final concentration).
In experiment [8] the test system is SARS-CoV-2. It counts as cell-based. Particulars: MRC-5/ACE2/TMPRSS2 cells.
Experiment [9] relates to SARS-CoV-2. It counts as cell-based. The conditions noted are these: 24 h.
Experiment [10] relates to SARS-CoV-2. It counts as cell-based.

VeroE6 lysates (CatL activity), sequence (Q9GKL8 114-333): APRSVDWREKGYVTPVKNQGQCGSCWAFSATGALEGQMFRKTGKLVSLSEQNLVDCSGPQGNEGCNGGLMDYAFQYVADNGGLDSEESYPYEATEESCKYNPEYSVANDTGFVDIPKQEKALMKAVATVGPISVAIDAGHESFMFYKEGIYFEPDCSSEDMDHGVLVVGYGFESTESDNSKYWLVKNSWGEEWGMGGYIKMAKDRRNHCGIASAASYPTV
T1 sequence (P07711 114-333): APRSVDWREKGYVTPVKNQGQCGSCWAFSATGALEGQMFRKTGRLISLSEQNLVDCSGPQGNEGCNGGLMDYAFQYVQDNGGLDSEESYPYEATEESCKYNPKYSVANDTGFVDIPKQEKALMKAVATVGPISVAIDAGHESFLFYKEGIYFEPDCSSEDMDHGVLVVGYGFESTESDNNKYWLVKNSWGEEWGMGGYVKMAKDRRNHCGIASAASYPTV
Mouse CatL (mCatL), sequence (P06797 114-334): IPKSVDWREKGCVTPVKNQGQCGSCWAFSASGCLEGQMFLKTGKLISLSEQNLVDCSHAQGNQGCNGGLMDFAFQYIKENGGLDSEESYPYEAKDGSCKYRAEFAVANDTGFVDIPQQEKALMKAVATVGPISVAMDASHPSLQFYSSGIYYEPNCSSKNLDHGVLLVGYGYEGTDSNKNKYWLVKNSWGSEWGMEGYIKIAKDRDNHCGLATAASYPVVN
Recombinant human TMPRSS2, sequence (O15393 whole entry): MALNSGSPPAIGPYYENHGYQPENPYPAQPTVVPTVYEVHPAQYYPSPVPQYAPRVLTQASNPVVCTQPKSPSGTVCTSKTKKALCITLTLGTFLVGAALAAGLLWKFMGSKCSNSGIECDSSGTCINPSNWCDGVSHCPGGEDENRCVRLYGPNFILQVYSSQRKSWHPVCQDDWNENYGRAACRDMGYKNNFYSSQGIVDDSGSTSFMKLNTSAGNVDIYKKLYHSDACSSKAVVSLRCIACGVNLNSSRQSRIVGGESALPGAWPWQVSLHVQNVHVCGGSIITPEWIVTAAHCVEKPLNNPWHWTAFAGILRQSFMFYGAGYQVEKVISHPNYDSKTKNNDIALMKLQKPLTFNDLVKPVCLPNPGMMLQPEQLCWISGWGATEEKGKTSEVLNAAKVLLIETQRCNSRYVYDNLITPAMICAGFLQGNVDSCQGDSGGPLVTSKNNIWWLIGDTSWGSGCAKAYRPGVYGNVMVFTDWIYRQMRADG

Consider `COC1=CC(=O)N(C(=O)/C=C/[C@H](CCc2ccccc2)NC(=O)[C@H](CC(C)C)NC(=O)[C@H](CC(C)C)NC(=O)[C@H](C(C)C)N(C)C)[C@H]1Cc1c[nH]c2ccccc12` [compound 23], for which the results for the kinact at human CatL [1], on Human CatB and on Mouse CatL (mCatL) were 0.00985 s⁻¹, 0.00189 s⁻¹ and 0.0096 s⁻¹, respectively. The “fold more potent than parent natural product 1, based on kinact/KI^app” value on human CatL [1] (human CatL) was found to be 1.4 fold. Also, the values for the kinact/KI on human CatL [1], at Human CatB and at Mouse CatL (mCatL) were 835000 M⁻¹ s⁻¹, 7940 M⁻¹ s⁻¹ and 2.31e+06 M⁻¹ s⁻¹, respectively. For the same compound, the “lowest concentration completely preventing virus-induced CPE” value in the experiment on SARS-CoV-2 [2] was 310 nM. The “follow-up screen against CatL” value on human CatL [3] is “most potent inhibitors”.

Consider `COC1=CC(=O)N(C(=O)/C=C/[C@H](C)NC(=O)[C@H](CC(C)C)NC(=O)[C@H](CC(C)C)NC(=O)C2CCN(C)CC2)[C@H]1Cc1c[nH]c2ccccc12` [compound 20], for which the maximal inactivation rate constant (kinact) at human CatL [1] amounted to 0.00834 s⁻¹; on Human CatB, 0.017 s⁻¹; at Mouse CatL (mCatL), 0.00319 s⁻¹. The kinact/KI is 290000 M⁻¹ s⁻¹ at human CatL [1], 19900 M⁻¹ s⁻¹ at Human CatB and 806000 M⁻¹ s⁻¹ on Mouse CatL (mCatL). Besides, at human CatL [3], the “follow-up screen against CatL” value was “most potent inhibitors”. Also, the “inactivation of CatL in VeroE6 lysates” value in experiment [4] is “complete inactivation”. Moreover, the “inactivation of CatL in A549 lysates” value in experiment [5] is listed as “complete inactivation”.

Consider `COC1=CC(=O)N(C(=O)/C=C/[C@H](C)NC(=O)[C@H](CC(C)C)NC(=O)[C@H](CC2CCCCC2)NC(=O)C2CCN(C)CC2)[C@H]1Cc1c[nH]c2ccccc12` [compound 17], for which the EC50 with SARS-CoV-2 [6] (Severe acute respiratory syndrome coronavirus 2, Vero C1008, 72 h, read-out: EC50 SARS-CoV-2, VeroE6 cells, 72 h, mean ± SD of 3–4 independent biological replicates) was over 5 µM. At human CatL [1], the inactivation rate constant (kinact) was determined as 0.00347 s⁻¹, the “selectivity for CatL over CatB (kinact/KI^app)” value stood at 8 fold and the kinact/KI came to 193000 M⁻¹ s⁻¹. Further, at Human CatB, the kinact amounted to 0.0209 s⁻¹ and the kinact/KI turned out to be 24300 M⁻¹ s⁻¹. For the same compound, on Mouse CatL (mCatL), the kinact was 0.00856 s⁻¹ and the kinact/KI was 292000 M⁻¹ s⁻¹. Further, the “follow-up screen against CatL” value at human CatL [3] is listed as “most potent inhibitors”. Further, the “inactivation of CatL in VeroE6 lysates” value in [4] was “complete inactivation”. The “inactivation of CatL in A549 lysates” value in [5] is “complete inactivation”.

As to `CC[C@H](C)[C@@H](C(=O)O[C@@H](CC(C)C)C(=O)N[C@@H](CC(C)C)C(=O)N[C@@H](C)/C=C/C(=O)N1C(=O)C=C(OC)[C@@H]1C)N(C)C` [compound 1, gallinamide A], at human CatL [1], the kinact amounted to 0.00475 s⁻¹, the “selectivity for CatL over CatB (kinact/KI^app)” value is 112 fold and the kinact/KI came to 598000 M⁻¹ s⁻¹. In addition, on Human CatB, the kinact stood at 0.000627 s⁻¹ and the kinact/KI was 5350 M⁻¹ s⁻¹. Also, on Mouse CatL (mCatL), the kinact came out at 0.00569 s⁻¹ and the kinact/KI amounted to 1.07e+06 M⁻¹ s⁻¹. The “lowest concentration completely preventing virus-induced CPE” value with SARS-CoV-2 [2] is reported as 625 nM. The “follow-up screen against CatL” value on human CatL [3] was “most potent inhibitors”. Also, the “CatL activity after incubation with compound” value on human CatL [3] (10 μM) is recorded as “completely inhibited”. Further, on SARS-CoV-2 Mpro, the “inhibition of Mpro” value is given as “no inhibition”. At SARS-CoV-2 PLpro, the “inhibition of PLpro” value is listed as “no inhibition”. Further, on Recombinant human furin, the “inhibition of furin activity” value is “did not inhibit”. In addition, in experiment [7], the “inhibition of TMPRSS2 activity” value is on record as “did not inhibit”. The “inhibition of Z-Phe-Arg-AMC cleaving activity in VeroE6 lysates” value in experiment [4] is reported as “completely inhibited”. In experiment [5], the “inhibition of Z-Phe-Arg-AMC cleaving activity in A549 cell extracts” value is reported as “inhibited”. Besides, the “concentration completely neutralizing SARS-CoV-2 entry” value in the experiment on SARS-CoV-2 [8] was found to be 32 nM. Moreover, the “antiviral activity in HEK293-ACE2-TMPRSS2 cells” value in the experiment on SARS-CoV-2 [9] is “substantially reduced”. Moreover, the “inhibitory effect on infection by time of addition” value with SARS-CoV-2 [10] is “maximum when 1 was added prior to or at the time of entry”.

Consider `CCCNC(=O)[C@H]1O[C@@H]1C(=O)N[C@H](C(=O)N1CCC[C@H]1C(=O)O)[C@@H](C)CC` [CA-074, reference compound], for which, in experiment [4], the “inhibition of Z-Phe-Arg-AMC cleaving activity in VeroE6 lysates” value is reported as “no inhibitory activity”. For the same compound, in experiment [5], the “inhibition of Z-Phe-Arg-AMC cleaving activity in A549 cell extracts” value was “most of the activity was also sensitive”.

Turning to `CC[C@H](C)[C@@H](C(=O)O[C@@H](CC(C)C)C(=O)N[C@@H](CC(C)C)C(=O)N[C@@H](C)/C=C/C(=O)N1C(=O)C=C(OC)[C@@H]1CC(C)C)N(C)C` [compound 3], at human CatL [3], the “follow-up screen against CatL” value is “most potent inhibitors”.

Consider `COC1=CC(=O)N(C(=O)/C=C/[C@H](C)NC(=O)[C@H](CCc2ccccc2)NC(=O)[C@H](CC2CCCCC2)NC(=O)[C@H](C(C)C)N(C)C)[C@H]1Cc1c[nH]c2ccccc12` [compound 19], for which the kinact on human CatL [1] was found to be 0.00587 s⁻¹; on Human CatB, 0.00335 s⁻¹; at Mouse CatL (mCatL) it was 0.00224 s⁻¹. Moreover, the results for the kinact/KI at human CatL [1], at Human CatB and at Mouse CatL (mCatL) were 189000 M⁻¹ s⁻¹, 9650 M⁻¹ s⁻¹ and 136000 M⁻¹ s⁻¹, respectively. Besides, the “lowest concentration completely preventing virus-induced CPE” value in the experiment on SARS-CoV-2 [2] amounted to 310 nM. At human CatL [3], the “follow-up screen against CatL” value is on record as “most potent inhibitors”. In the experiment with SARS-CoV-2 [8], the “concentration completely neutralizing SARS-CoV-2 entry” value was 32 nM.

As to `CS(=O)(=O)O.CS(=O)(=O)O.N=C(N)Nc1ccc(C(=O)Oc2ccc3cc(C(=N)N)ccc3c2)cc1` [nafamostat mesylate, reference compound], the “antiviral activity on VeroE6 cells” value in the experiment on SARS-CoV-2 [6] is reported as “not effective”; in the experiment on SARS-CoV-2 [6] (listed as Nafamostat mesylate), “did not exhibit notable antiviral activity”. For the same compound, in the experiment on SARS-CoV-2 [8], the “concentration of neutralization of infection” value came out at 4 µM. The “antiviral activity in HEK293-ACE2-TMPRSS2 cells” value in the experiment with SARS-CoV-2 [9] is “potent antiviral activity”.

The term kinact denotes the maximal first-order rate at which the target is inactivated. For orientation: EC50 means the concentration that produces a half-maximal response.
